High-throughput results deposited in PubChem by Sanford-Burnham Center for Chemical Genomics.
CXCR6 inh – CXCR6 (human) receptor inhibition; O00574; CHO-K1 PathHunter CXCR6 beta-arrestin, luminescence; inhibition, % at 20 µM; hit rate 0.36% among 360,000; AID 602244; in the data active = inhibition above about 34%, passing the limit was not always enough;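 also: antagonist mode with CXCL16 agonist at 10 nM final; 0% = 10 nM CXCL16 with DMSO and 100% = unstimulated wells without agonist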
iPSC survival up – hiPSC single-cell survival enhancement; survival enhancement, % at 20 µM; ATPlite luminescence; 100% = ROCK inhibitor wells, 0% = DMSO; hit rate 0.044% among 360,000; AID 602274; in the data active = survival enhancement above about 18%;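 also: cells exposed to compounds for 16 hours before the ATP read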
CCR6 antagonist – blocks CCL20-driven beta-arrestin recruitment at human CCR6 | P51684 | CHO-K1 CCR6 PathHunter beta-arrestin, luminescence, CCL20-stimulated | inhibition, % at 20 µM | hit rate 0.49% among 340,000;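 active = compounds whose inhibition of the agonist-driven luminescence signal at 20 µM reaches about 50%, limit read from the data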;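 also: cells stimulated with CCL20 at 14 nM final; plate controls were DMSO with CCL20 for no effect and DMSO without agonist for full effect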
APJ antag – blocks the human apelin receptor APJ; CHO-K1 APJ beta-arrestin complementation, luminescence; AID 2521; inhibition, % at 20 µM; hit rate 0.32% among 330,000;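 active = inhibition above about 40% at 20 µM, limit read from the data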;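 also: cells challenged with 10 nM apelin-13 agonist together with compound; plate controls were apelin-13 plus DMSO wells for no effect and DMSO wells lacking apelin-13 for full effect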
Target sequence (P35414 whole entry, looked up): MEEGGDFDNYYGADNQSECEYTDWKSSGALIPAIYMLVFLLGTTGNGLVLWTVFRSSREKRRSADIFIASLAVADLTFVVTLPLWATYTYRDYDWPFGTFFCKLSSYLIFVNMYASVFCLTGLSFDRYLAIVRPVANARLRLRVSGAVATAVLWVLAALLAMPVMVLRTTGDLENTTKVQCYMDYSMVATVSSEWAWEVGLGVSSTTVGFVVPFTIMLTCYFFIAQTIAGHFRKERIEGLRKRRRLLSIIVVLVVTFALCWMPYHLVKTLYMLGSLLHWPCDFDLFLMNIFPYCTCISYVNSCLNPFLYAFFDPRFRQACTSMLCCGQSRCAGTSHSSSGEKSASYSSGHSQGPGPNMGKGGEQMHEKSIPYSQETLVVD
EBI2 antag – blocks human EBI2 receptor beta-arrestin signaling. AID 651636. EBI2 beta-arrestin recruitment, luminescence, 7a,25-OHC stimulated. inhibition, % at 5 µM. hit rate 0.81% among 360,000; in the data active = inhibition above about 38%;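 also: enzyme fragment complementation signal reports receptor beta-arrestin coupling in cells; 0% = agonist plus DMSO wells and 100% = wells without agonist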
APJ agonist – APJ receptor agonism. CHO-K1 APJ PathHunter beta-arrestin, luminescence; 0% DMSO wells, 100% apelin. activation, % at 20 µM. AID 2520. P35414. hit rate 0.11% among 330,000;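 active = activation more than six SD over the plate average, tested at 20 µM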;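 also: 0% = DMSO alone and 100% = apelin-13 at 10 nM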
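Assay system: CHO-K1 cells stably expressing ProLink-tagged human APJ and arrestin–beta-gal acceptor. Compound dosing: 20 µM single point, 1% DMSO. Times: 16-18 h seeding, 90 min dark compound exposure, 60 min detection. Detection: beta-gal luminescence. Evaluation: APJ–arrestin association signal. Controls: negative DMSO alone, positive Apelin-13 at 10 nM.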
CXCR6 antag conf – CXCR6 antagonism confirmation, single concentration. shares compounds with CXCR6 inh. CHO-K1 CXCR6 PathHunter beta-arrestin, luminescence. inhibition, % at 20 µM. hit rate 65% among 700;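 active = mean inhibition over four retests above 40%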;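 also: receptor stimulated with 10 nM CXCL16 agonist; beta-galactosidase fragment complementation upon beta-arrestin recruitment to receptor; plate controls were CXCL16 plus DMSO for no effect and DMSO without CXCL16 for full effect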
EBI2 conf – EBI2 (human) antagonism, single concentration confirmation; shares compounds with EBI2 antag; EBI2 beta-arrestin luminescence, 7a,25-OHC antagonism; inhibition, % at 5 µM; hit rate 29% among 2,400; AID 651997;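 active = inhibition of at least 50%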
EBI2 ag – EBI2 agonism counter-screen; 2,400 tested, under 10 active; EBI2-expressing cells, agonist mode, luminescence, 60 min; 0% vehicle, 100% 7α,25-dihydroxycholesterol control; activation, % at 5 µM; AID 652000; shares compounds with EBI2 antag;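 active = activation of at least 50%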
bGal cs – beta-galactosidase inhibition counter-screen | shares compounds with EBI2 antag | purified beta-galactosidase, luminescent Galacton Star, 15 min | inhibition, % at 5 µM | hit rate 1% among 2,400 | AID 652176;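 active = replicate-average signal at least 3 plate SD below neutral wells, shown as high inhibition, flagging enzyme-inhibiting false positives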;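 also: 0% = DMSO wells with enzyme and 100% = wells lacking enzyme; higher means stronger loss of beta-gal luminescence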
The depositor's hits bear a star. Compounds with a hit are over-represented: about 1.5% of the library has one in this group of screens.

Screening Cc1ccc(N(C)C(=O)Oc2ccc(C(=O)c3ccc(Cl)cc3)cc2)cc1 returned CXCR6 inh 12, iPSC survival up 1, CCR6 antagonist -2, APJ antag 11, EBI2 antag 78*, APJ agonist -2, EBI2 conf 44, EBI2 ag -1 and bGal cs -17.
Screening COc1cccc(CN2CCN(C(=O)COc3ccc4ccccc4c3)CC2)c1 returned CXCR6 inh -7, iPSC survival up -2, CCR6 antagonist 21, APJ antag -25, EBI2 antag 95*, APJ agonist 2, EBI2 conf 74*, EBI2 ag -1 and bGal cs -9.
Cc1ccc(O)c(C(=O)c2cc(C(=O)NCc3ccccc3)c(=O)n(Cc3ccccc3)c2)c1 was read as CXCR6 inh 12, iPSC survival up 0, CCR6 antagonist -2, APJ antag 6, EBI2 antag 42*, APJ agonist -5, EBI2 conf 16, EBI2 ag 0 and bGal cs 3.
For CCOC(=O)[C@]12Cc3cc(OC)ccc3[C@H]1N(Cc1ccccc1)C(=O)c1cc(F)c(F)cc12 the results were CXCR6 inh 17, iPSC survival up -3, CCR6 antagonist 5, EBI2 antag 40*, EBI2 conf 23, EBI2 ag -2 and bGal cs -8.
CC(=Nc1ccccc1N)c1c(O)n(C)c(=O)n(C)c1=O was read as CXCR6 inh 2, iPSC survival up 0, CCR6 antagonist 6, APJ antag 5, EBI2 antag -16 and APJ agonist -3.
`Cc1noc(C)c1COc1ccc(C(=O)NCC2(N(C)C)CCCCC2)cc1` gave CXCR6 inh 6, iPSC survival up -1 and EBI2 antag 2.
Screening O=c1[nH]c(=S)n(-c2ccccc2F)c(O)c1C=NCCN1CCNCC1 returned CXCR6 inh -14, iPSC survival up 0, CCR6 antagonist -4, APJ antag 9, EBI2 antag 8 and APJ agonist 0.
COC(=O)C1=C(c2ccc(F)cc2OCc2ccccc2)C[C@@H]2CC[C@H]1N2C(=O)NCCOc1ccc(OC)cc1 was read as CXCR6 inh 14, iPSC survival up -2, CCR6 antagonist 20, APJ antag 5, EBI2 antag 48*, APJ agonist -4, EBI2 conf 40, EBI2 ag 0 and bGal cs 0.
`Nc1cc(Cl)c2nonc2c1[N+](=O)[O-]` gave CXCR6 inh 46*, iPSC survival up 4, CCR6 antagonist 46, EBI2 antag 39 and CXCR6 antag conf 58*.
For COc1ccc(CN2Cc3cc(-c4ccc(OC)cc4)ccc3-n3nncc3C2)cc1 the results were CXCR6 inh 6, iPSC survival up -1 and EBI2 antag 21.
C[C@]12CCC3C(CC[C@H]4C[C@H](O)[C@H](O)C[C@]34C)C1CC[C@@H]2O (stereo partly drawn) was read as CXCR6 inh -3, iPSC survival up 3, CCR6 antagonist 7 and EBI2 antag 4.
Screening COC(=O)C1=C(c2ccccc2OCc2ccccc2)C[C@@H]2CC[C@H]1N2C(=O)NCCOc1ccccc1 returned CXCR6 inh 24, iPSC survival up -2, CCR6 antagonist 15, APJ antag -11, EBI2 antag 19 and APJ agonist 0.
Screening CCOc1ccc2nc(N=Nc3c(O)[nH]c(=O)[nH]c3=O)sc2c1 returned CXCR6 inh 18, iPSC survival up 0, CCR6 antagonist 35, APJ antag 34, EBI2 antag -8 and APJ agonist -9.
O=C(C1CCN(c2nc3ccc(Br)cc3s2)CC1)N1CCC2(CC1)OCCO2 was read as CXCR6 inh 5, iPSC survival up -2, CCR6 antagonist 12, APJ antag -3, EBI2 antag 56*, APJ agonist -1, EBI2 conf 12, EBI2 ag 0 and bGal cs 0.
`COc1cc(OC)c(OC)cc1CN1CCN(C(=O)COc2ccc3ccccc3c2)CC1` gave CXCR6 inh 0, iPSC survival up 0, CCR6 antagonist -13, APJ antag -22, EBI2 antag 71*, APJ agonist -3, EBI2 conf 41, EBI2 ag -1 and bGal cs -11.
Screening COC(=O)C1=C(c2c(C)noc2C)C[C@@H]2CC[C@H]1N2C(=O)NCc1ccc(F)cc1 returned CXCR6 inh 1, iPSC survival up -3, CCR6 antagonist -4, APJ antag 10, EBI2 antag -7 and APJ agonist -3.
`Cc1c(N=Nc2c(O)[nH]c(=S)[nH]c2=O)c(=O)n(-c2ccccc2)n1C` gave CXCR6 inh 52*, iPSC survival up 4, CCR6 antagonist 44, APJ antag 14, EBI2 antag 13, APJ agonist 1 and CXCR6 antag conf 52*.
COc1ccc(N2C(=O)/C(=C/c3cccs3)C(=O)NC2=S)cc1 was read as CXCR6 inh -8, iPSC survival up -1, CCR6 antagonist 48, APJ antag 9, EBI2 antag -2 and APJ agonist -1.
For Cc1cc(O)c(CN2CC=C(c3ccccc3)CC2)cc1C(C)C the results were CXCR6 inh 0, iPSC survival up -1, CCR6 antagonist 16, APJ antag 7, EBI2 antag 5 and APJ agonist -1.
COC(=O)C1=C(c2ccc(-c3ccccc3)c(F)c2)C[C@@H]2CC[C@H]1N2C(=O)NCCOc1ccc(OC)cc1 was read as CXCR6 inh 12, iPSC survival up -1, CCR6 antagonist 12, APJ antag 7, EBI2 antag 54*, APJ agonist -2, EBI2 conf 20, EBI2 ag -2 and bGal cs -1.
CCOC(=O)c1cncn1[C@@H](C)c1ccccc1 was read as CXCR6 inh 3, iPSC survival up -2, CCR6 antagonist 7, APJ antag -2, EBI2 antag 56*, APJ agonist 0, EBI2 conf 30, EBI2 ag -1 and bGal cs 2.
